Laboratory results published in ChEMBL document CHEMBL4130626, “α-Arylidene Diacylglycerol-Lactones (DAG-Lactones) as Selective Ras Guanine-Releasing Protein 3 (RasGRP3) Ligands” (J Med Chem, 2018).

Experiments:
Format in all cases: cell-based
[1] = biological target: Protein kinase C delta type (Homo sapiens, UniProt Q05655); test: Activation of PKCdelta (unknown origin) expressed in HEK293 cells harboring GFP-tagged RasGRP3 assessed as phosphorylation at ser299 residues after 30 mins by immunoblot method
In short: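 Cells are GFP-RasGRP3-transfected HEK293, grown in EMEM + 10% FBS. Exposed 30 min at 37 °C, 5% CO2, to half-log concentrations up to 10 µM, 1000 nM PMA or DMSO. Lysed in RIPA with protease and phosphatase inhibitors. 50 µg protein run on 10% SDS-PAGE and blotted for phospho-PKCδ S299; anti-GFP used as loading control. Signal normalised to 1000 nM PMA. EC50 is the mean of n = 3.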

[2] = biological target: T1, Ras guanyl-releasing protein 3 (Homo sapiens, UniProt Q8IV61); test: Activation of GFP-tagged RasGRP3 (unknown origin) expressed in HEK293 cells after 30 mins by immunoblot method
T1 sequence (Q8IV61 whole entry): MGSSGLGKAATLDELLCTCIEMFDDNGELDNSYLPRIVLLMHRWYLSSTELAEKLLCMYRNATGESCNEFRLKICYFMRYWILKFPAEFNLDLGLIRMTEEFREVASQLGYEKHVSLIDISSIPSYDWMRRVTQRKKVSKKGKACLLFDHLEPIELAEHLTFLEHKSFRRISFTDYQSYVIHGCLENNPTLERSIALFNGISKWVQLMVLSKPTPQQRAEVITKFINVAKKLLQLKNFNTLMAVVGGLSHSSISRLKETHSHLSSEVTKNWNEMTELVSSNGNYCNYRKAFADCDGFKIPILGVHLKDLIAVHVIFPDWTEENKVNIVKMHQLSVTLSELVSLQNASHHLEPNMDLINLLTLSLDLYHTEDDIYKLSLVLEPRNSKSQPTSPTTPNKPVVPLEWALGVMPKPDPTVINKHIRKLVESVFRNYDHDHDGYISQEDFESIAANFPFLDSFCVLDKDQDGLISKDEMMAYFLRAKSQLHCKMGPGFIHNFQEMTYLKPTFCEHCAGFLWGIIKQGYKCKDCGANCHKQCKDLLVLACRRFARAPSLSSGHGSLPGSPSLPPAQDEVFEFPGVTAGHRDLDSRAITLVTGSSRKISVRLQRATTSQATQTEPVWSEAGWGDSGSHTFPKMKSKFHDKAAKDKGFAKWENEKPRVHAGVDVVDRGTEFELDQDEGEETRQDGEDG
In short: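 HEK293 cells grown in EMEM + 10% FBS, transfected after 48 h with GFP-RasGRP3 (Lipofectamine Plus). Treated 30 min at 37 °C, 5% CO2, with half-log increasing concentrations up to 10 µM, 1000 nM PMA or DMSO. Active Ras pulled down from lysates on Raf1-RBD agarose (60 min, 4 °C), immunoblotted with anti-Pan-Ras. Band intensity normalised to 1000 nM PMA. EC50 is the mean of n = 3.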

Homo sapiens = organism: Homo sapiens; test: Selectivity ratio of EC50 for PKCdelta (unknown origin) expressed in HEK293 cells harboring GFP-tagged RasGRP3 to EC50 for GFP-tagged RasGRP3 (unknown origin) expressed in HEK293 cells
In short: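 One EC50 comes from PKCδ S299 phosphorylation on immunoblot, the other from Ras-GTP pulled down on Raf1-RBD. Both signals normalised to 1000 nM PMA. EC50s above 10 µM are extrapolated.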

Chain of Protein kinase C delta type (Q05655 whole entry): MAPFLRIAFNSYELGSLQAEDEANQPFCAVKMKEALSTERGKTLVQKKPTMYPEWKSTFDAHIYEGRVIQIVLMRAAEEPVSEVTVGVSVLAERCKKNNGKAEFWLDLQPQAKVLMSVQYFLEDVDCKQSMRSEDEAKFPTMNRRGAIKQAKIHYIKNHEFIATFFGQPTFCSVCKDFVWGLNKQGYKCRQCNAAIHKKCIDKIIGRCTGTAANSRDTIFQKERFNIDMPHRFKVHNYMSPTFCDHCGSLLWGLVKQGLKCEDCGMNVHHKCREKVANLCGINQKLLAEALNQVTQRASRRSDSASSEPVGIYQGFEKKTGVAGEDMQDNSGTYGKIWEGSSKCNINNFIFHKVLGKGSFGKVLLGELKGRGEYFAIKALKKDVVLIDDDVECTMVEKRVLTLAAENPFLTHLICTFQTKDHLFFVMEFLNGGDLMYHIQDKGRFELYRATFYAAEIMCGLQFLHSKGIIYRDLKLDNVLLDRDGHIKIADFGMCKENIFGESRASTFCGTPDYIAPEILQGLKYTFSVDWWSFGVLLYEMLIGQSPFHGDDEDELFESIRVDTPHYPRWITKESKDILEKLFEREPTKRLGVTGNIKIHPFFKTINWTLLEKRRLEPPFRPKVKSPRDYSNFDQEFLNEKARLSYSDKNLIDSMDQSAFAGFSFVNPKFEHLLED

**Q.** What does the source list for CCCCCCCCCCCCCC(=O)O[C@@H]1[C@@H](C)[C@@]2(O)[C@@H](C=C(CO)C[C@]3(O)C(=O)C(C)=C[C@@H]23)[C@@H]2C(C)(C)[C@]12OC(C)=O [PHORBOL MYRISTATE ACETATE]?
**A.** EC50 [1]: 290 nM; EC50 [2]: 82 nM; Ratio EC50 (Homo sapiens): 3.5
